ChEMBL document CHEMBL2010686, “Influence of the active compounds of Perilla frutescens leaves on lipid membranes” (J Nat Prod, 2012)
The source made the active and inactive calls. No cut-off for these calls is given here.

Experiments:
Lipid bilayer [1] = experiment: Binding affinity to 1,2-dimyristoyl-sn-glycero-3-phosphocholine bilayer assessed as change in main phase transition temperature at low concentration by differential scanning calorimetry; format: physicochemical
How it was run: (§1)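 Differential scanning calorimetry on 15 mM multilamellar DMPC vesicles in 50 mM sodium phosphate (ionic strength 154 mM with NaCl, pH 7.5). Terpenoid added in MeOH (below 10 μL); the x = 0 control received 10 μL MeOH. Terpenoid mole fraction varied from 0 to 0.15. Main-transition Tm, pretransition temperature and transition enthalpy were read from the thermograms.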

Lipid bilayer [2] = experiment: Binding affinity to 1,2-dimyristoyl-sn-glycero-3-phosphocholine bilayer assessed as decrease in main phase transition temperature at high concentration by differential scanning calorimetry (reference value: 24.4 deg C); format: physicochemical; how it was run: as §1
[3] = 1,2-dimyristoyl-sn-glycero-3-phosphocholine bilayer-water partition coefficient, K of the compound at 300 uM by isothermal titration calorimetry at 35 deg C; format: physicochemical; details: DMPC vesicles/water
How it was run: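 DMPC vesicles hydrated in 50 mM sodium phosphate (ionic strength 154 mM with NaCl, pH 7.5), extruded at 35 °C through 100 nm filters. Lipid suspension (1–20 mM) injected in small aliquots into ~300 μM terpenoid in the ITC cell (1.409 mL). Integrated heats per injection fitted with a dilution-heat term to give K and ΔH. ΔG0 = −RTln(55.5K). ΔCP from linear regression of ΔH versus temperature.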

Lipid bilayer [4] = experiment: Binding affinity to 1,2-dimyristoyl-sn-glycero-3-phosphocholine bilayer assessed as increase in pre-transition temperature at low concentration by differential scanning calorimetry (reference value: 12.7 deg C); format: physicochemical; how it was run: as §1
Lipid bilayer [5] = experiment: Binding affinity to Me-5-DSA labelled 1,2-dimyristoyl-sn-glycero-3-phosphocholine bilayer containing assessed as change in membrane fluidity by electron paramagnetic resonance spectroscopy
How it was run: (§2)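 DMPC membranes carrying a spin label, either pure or with terpenoid at 15 mol % (Me-5-DSA also over a concentration series). Samples held in hematocrit tubes and equilibrated 10 min at 35 °C. X-band spectra (~9.4 GHz, ~2 mW, 100 kHz modulation, 1 G amplitude), usually five scans summed. Order parameter from hyperfine splittings. Rotational correlation times from central-line width and line heights as a fluidity measure.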

Lipid bilayer [6] = experiment: Binding affinity to Me-16-DSA labelled 1,2-dimyristoyl-sn-glycero-3-phosphocholine bilayer containing assessed as change in membrane fluidity by electron paramagnetic resonance spectroscopy; how it was run: as §2
Lipid bilayer [7] = experiment: Binding affinity to 5-DSA labelled 1,2-dimyristoyl-sn-glycero-3-phosphocholine bilayer containing assessed as change in membrane fluidity by electron paramagnetic resonance spectroscopy; how it was run: as §2
Lipid bilayer [8] = experiment: Binding affinity to CSL labelled 1,2-dimyristoyl-sn-glycero-3-phosphocholine bilayer containing assessed as change in membrane fluidity by electron paramagnetic resonance spectroscopy; how it was run: as §2

Row | Structure (SMILES) | Activity (Lipid bilayer [1]) | T (Lipid bilayer [2]) | Ko [3] | T (Lipid bilayer [4]) | Activity (Lipid bilayer [5]) | Activity (Lipid bilayer [6]) | Activity (Lipid bilayer [7]) | Activity (Lipid bilayer [8]) | Activity [3]
1 | C=C(C)[C@H]1CC=C(C)CC1 [D-LIMONENE] | Not Active | 16.3 °C | 10900 M⁻¹ | 14.5 °C | inactive | inactive | inactive | inactive | 
2 | C=C(C)C1CC=C(C=O)CC1 (stereo not drawn) [PERILLALDEHYDE] | Not Active | 19.4 °C | 215 M⁻¹ |  | inactive | inactive | inactive | inactive | 
3 | C=C(C)[C@@H]1CC=C(C(=O)O)CC1 [PERILLIC ACID] |  |  |  |  |  |  |  |  | Not Active
4 | C=C(C)[C@@H]1CC=C(CO)CC1 [PERILLYL ALCOHOL] | Not Active | 19.4 °C | 305 M⁻¹ |  | inactive | inactive | inactive | inactive | 
